Source: PubChem (Sanford-Burnham Center for Chemical Genomics)
This is a sample that favours compounds with a hit; in the whole collection about 1.5% have one here.
aDG glyco up: activators of alpha-DG glycosylation, primary screen, uHTS, Pro5-aDG cells, AlphaScreen | 360,000 tested, 0.22% active | alpha-DG glycosylation AlphaScreen (IIH6); 0% Pro5, 100% B10-LARGE cell signal | activation, % at 10 µM | AID 624168, 2012;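 active means activation of at least 8% versus controls, or a plate z-score of at least 8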;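 further: Pro5 are CHO cells carrying HIG-tagged alpha-DG that lacks glycosylation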
HNF4A DNA FP: change in binding of human HNF4A to DNA, primary screen, biochemical, fluorescence polarization, FITC-DNA. activity change, % at 10 µM. 360,000 tested, 0.3% active. Hepatocyte nuclear factor 4-alpha (Homo sapiens), P41235. 1 h; in the data active means activity change above about 30%, passing the limit was not always enough
CSN inh: inhibitors of CSN-mediated cullin deneddylation, primary screen, biochemical, fluorescence polarization, uHTS | COP9 signalosome complex subunit 5 (Homo sapiens), Q92905 | Purified CSN, SCF-Nedd8-OG deneddylation | inhibition, % at 12.5 µM | 360,000 tested, 0.38% active | AID 651999, 2013;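 active means pattern-corrected inhibition above about 35%, with an unprinted fluorescence ratio check between 0.5 and 1.5, limit read from the data, passing the limit was not always enough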;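 further: 0% = enzyme with substrate and 100% = substrate without enzyme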
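Assay system: HEK293T-derived human Csn5 enzyme; quantity: 0.24 nM enzyme; medium: Tris/NaCl/DTT buffer, pH 7.5; also added: substrate SCFSkp2-Nedd8OG, 10 nM; doses: 12.5 µM compound; schedule: 90 min reaction at room temperature; signal: FP; read-out: % inhibition of substrate cleavage by Csn5; benchmarks: substrate-only high control, full reaction low control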
NR1D1 modulator: modulators of Rev-erb alpha DNA binding, primary screen, biochemical, FITC-DNA, fluorescence polarization, uHTS. activity, % at 10 µM. Rev-erbα–FITC-DNA binding, 90 min. AID 1259318, 2017. 370,000 tested, 0.79% active. Nuclear receptor subfamily 1 group D member 1 (Homo sapiens), P20393;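 active means activity above about 14%, limit read from the data; passing the limit was not always enough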;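 further: 0% = DMSO wells with 35 nM protein and 100% = DMSO wells with 750 nM protein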
Target sequence (P20393 whole entry, looked up): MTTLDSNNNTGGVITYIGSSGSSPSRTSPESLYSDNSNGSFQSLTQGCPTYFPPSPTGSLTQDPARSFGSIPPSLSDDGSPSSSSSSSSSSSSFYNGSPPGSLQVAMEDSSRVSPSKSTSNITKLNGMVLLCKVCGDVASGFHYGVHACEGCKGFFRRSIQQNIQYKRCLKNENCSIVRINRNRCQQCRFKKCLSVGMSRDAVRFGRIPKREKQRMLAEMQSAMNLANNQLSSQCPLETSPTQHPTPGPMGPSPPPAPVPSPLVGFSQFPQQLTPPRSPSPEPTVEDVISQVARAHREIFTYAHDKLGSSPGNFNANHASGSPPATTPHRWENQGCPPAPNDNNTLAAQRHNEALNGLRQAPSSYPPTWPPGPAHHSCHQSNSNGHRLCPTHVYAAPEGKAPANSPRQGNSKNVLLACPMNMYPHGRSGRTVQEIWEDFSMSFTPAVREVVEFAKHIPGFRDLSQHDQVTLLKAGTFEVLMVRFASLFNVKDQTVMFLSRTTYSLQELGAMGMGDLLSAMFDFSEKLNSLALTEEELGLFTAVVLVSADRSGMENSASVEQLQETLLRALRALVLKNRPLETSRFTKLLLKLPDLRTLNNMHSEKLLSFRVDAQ
Rev-erbA confirm: modulators of Rev-erb alpha DNA binding, confirmation, biochemical, FITC-DNA, fluorescence polarization, single point; shares compounds with NR1D1 modulator; 90 min; activation, % at 25 µM; 3,000 tested, 61% active;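 active means activation at or above a set limit, or at least 3 SD above the negative control mean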;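 further: 0% = 35 nM protein with DMSO and 100% = 750 nM protein high control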
RORg counter: modulation of RORgamma DNA binding, dose response, counter-screen for Rev-erb alpha modulator project, biochemical, fluorescence polarization, FITC-DNA. IC50, µM. 910 tested, 8% active. AID 1259320, 2017. purified RORgamma protein-FITC-DNA binding. shares compounds with NR1D1 modulator;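 active means Compounds whose fitted half-maximal concentration for disrupting protein-DNA binding is below 10 micromolar; the record names Rev-erb in its text, so the target is in doubt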
Active calls of the source: *; i = inactive; · = not tested or not shown.

SMILES	aDG glyco up	HNF4A DNA FP	CSN inh	NR1D1 modulator	Rev-erbA confirm	others
C[n+]1ccc(/C=C/c2c[nH]c3ccc(F)cc23)cc1	0	81	66	125*	90*	RORg counter=>40
CCCC1CCc2c(sc(NC(=O)c3cccs3)c2C(N)=O)C1 (stereo not drawn)	0	1	-1	26*	7
Cc1ccc(-n2c(SCC(=O)Nc3ccccc3-c3ccccc3)nnc2-c2cccnc2)cc1	·	·	·	-1	·
O=C(Cn1nnc(-c2ccccc2F)n1)Nc1ccc(Cl)c(Cl)c1	·	·	·	-1	·
Cc1nc(N2CCc3ccccc3C2)[nH]c(=O)c1Cc1ccccc1	0	2	6	2	·
CCCCn1c(=O)[nH]c(=O)c2c1nc(-c1cc(Cl)c(OC)c(OC)c1)n2C	0	-5	5	15*	3
O=C(CCc1ccccc1)N[C@H]1[C@@H](OC(=O)c2cccnc2)CCC[C@@]12C(=O)N(Cc1ccccc1)c1ccccc12	·	·	·	-1	·
C[C@H]1COc2cc(Br)ccc2S(=O)(=O)N1Cc1cn(Cc2ccccc2)nn1	·	·	·	-7	·
COc1ccc(C(=O)CSc2nnc(-c3n[nH]c4c3CCC4)n2N)cc1OC	·	·	·	-1	·
CCOC(=O)c1cnc(SCC(=O)N2CCc3ccccc32)nc1N	0	2	2	49*	7
CCn1ncc(Br)c1C(=O)Nc1ccccc1OC	0	-3	-4	-2	·
Cc1ccccc1C(=O)N(C)[C@H]1C[C@H]2c3[nH]c4c(-c5ccccc5)cccc4c3CCN2C(=O)[C@H]1[C@H](C)O	·	·	·	13*	2
Cc1ccc(Cn2nnc3c2-c2ccccc2S(=O)(=O)N(C2CC2)C3)cc1	·	·	·	-3	·
O=C(CN1C(=O)NC(Cc2ccccc2)C1=O)Nc1ccc(OC(F)(F)F)cc1 (stereo not drawn)	0	-2	2	14*	-7
CC(C)C[C@@H]1COc2cc(Br)ccc2S(=O)(=O)N1Cc1cn(CCC2OCCCO2)nn1	·	·	·	3	·
CCn1c(COc2ccccc2)nnc1SCC(=O)Nc1ccc(Oc2ccccc2)cc1	·	·	·	1	·
COCCn1c(=NC(=O)CCS(=O)(=O)c2ccccc2)sc2cc(C(=O)OC)ccc21	0	4	2	205*	137*	RORg counter=>40
Cc1nc(C(=O)Nc2ccccc2Cl)cc2c1[nH]c1ccccc12	0	0	7	21*	8
O=C(O)c1ccccc1C(c1ccccc1)c1ccccc1O (stereo not drawn)	0	-8	-3	54*	45*	RORg counter=>40
O=C(CSc1nc2c(c(C(F)(F)F)n1)CCc1ccccc1-2)NCc1ccc(F)cc1	0	2	-1	60*	13
COC(=O)c1sc2nc(-c3ccccc3)c3c(c2c1N)CCCC3	1	1	1	69*	39*	RORg counter=>40
Clc1cccc(Cc2c(-c3cccc(Cl)c3)nc3ccc(Br)cn23)c1	0	3	2	26*	19*
O=C(COc1ccccc1)Nc1nc2cc3c(cc2s1)OCCO3	0	-2	4	76*	50*	RORg counter=>40
CC1CCN(S(=O)(=O)c2ccc3c(c2)c(=O)c(C(=O)NCc2cccs2)cn3C)CC1	0	0	-3	29*	10
CN1CCN(CC(=O)Nc2nc(-c3c[nH]c4ccccc34)cs2)CC1	0	6	0	-1	·
SMILES	aDG glyco up	HNF4A DNA FP	CSN inh	NR1D1 modulator	Rev-erbA confirm	others
CCCCN1C[C@@H](COCc2ccccc2)Oc2cccc(F)c2S1(=O)=O	·	·	·	17*	0
COc1cc2c(cc1NC(=O)CSc1nnc(-c3ccccc3F)n1-c1ccc(C)cc1)oc1ccccc12	·	·	·	5	·
COC(=O)c1sc(C(F)(F)F)c(-c2ccccc2)c1S(=O)(=O)N1CCCC1	0	-2	2	24*	27*
O=c1c2sc3nc(N4CCOCC4)c4c(c3c2ncn1C(c1ccccc1)c1ccccc1)CCCC4	0	-1	-5	30*	27*
COc1ccc2nc(SC)c(C#N)cc2c1	0	5	-8	42*	47*	RORg counter=>40
CC1Cc2ccccc2N1C(=O)CSc1nc2cc3c(cc2cc1C#N)OCO3 (stereo not drawn)	1	9	4	70*	32*
COCCNC(=O)C[C@H]1CC[C@H]2[C@@H](COc3ccc(NC(=O)Nc4cccc(F)c4)cc3C(=O)N2C)O1	·	·	·	12	·
O=C(NCC1CCCO1)C1CCN(C2CCN(CCCC3CCCC3)CC2)CC1 (stereo not drawn)	1	2	2	-4	·
O=C(O)c1ccccc1C(=O)O	0	-1	6	-4	·
CC(C)OC(=O)CSc1nc(N)c(C#N)c(-c2ccco2)c1C#N	0	21	11	2	·
CC(C)(C)OC(=O)n1ccc2ccc(-c3ccc4cc[nH]c4c3)cc21	·	·	·	3	·
COc1ccc(C(C)=O)cc1CSc1nc2ccccc2c(=O)n1-c1ccccc1C	0	0	-3	3	·
CS(=O)(=O)c1ccc2nc(NC(=O)c3ccc(Cl)cc3)sc2c1	0	0	7	38*	17
COC(CNC(=O)c1ccc2c(=O)n(Cc3ccc(Cl)cc3)c(=S)[nH]c2c1)OC	0	-5	1	29*	12
C=CCn1c(=NC(=O)c2cccs2)sc2cccc(OC)c21	0	2	1	-4	·
CC(=O)c1cc(-c2ccccc2)c(=O)n2c1CCC2	·	·	·	1	·
O=C(NCC1CCCO1)c1nn2c(C(F)(F)F)cc(-c3cccs3)nc2c1Br (stereo not drawn)	0	15	2	26*	18*
CCOc1ccc(S(=O)(=O)c2c[nH]c3ccc(C)cc3c2=O)cc1	0	2	1	31*	20*
c1ccc(-c2nc3ccccc3c3nc4ccccc4n23)cc1	0	2	-4	22*	-2
Cc1ccc(Cl)cc1N1CCN(Cc2nc3c(c(=O)[nH]c(=O)n3C)n2CCc2ccccc2)CC1	0	2	3	2	·
CN(C)c1ccc(/C=C/C(=O)c2ccc(O)cc2)cc1	0	159	38	17	·
CC(C)CNC(=O)C1(C)CCCCCN1Cc1ccccc1-c1ccccc1 (stereo not drawn)	0	-6	1	20*	7
N#Cc1ccc(-c2nc3ccc(Br)cn3c2Cc2cccc(F)c2)cc1	1	3	5	2	·
CC(C)CCN(C)C1CCN(C(=O)Nc2ccc3c(c2)OCO3)CC1	·	·	·	-2	·
